Data taken from ChEMBL document CHEMBL1144427, “Synthesis and in vitro and in vivo antitumor activity of 2-phenylpyrroloquinolin-4-ones” (J Med Chem, 2005).
Where a name gives a salt, the structure may show the parent alone.

Key:
OVCAR-3 = test: Cytotoxic activity against human tumor Ovcar-3 cell line; assay type: functional, cell-based
Procedure, shortened: (§1)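 Cells kept in RPMI with 10% heat-inactivated FBS and penicillin/streptomycin. MTT assay: 10⁴ cells/well seeded, exposed after 24 h to compound at 0.01–100 µM final for 72 h. MTT was added for 4 h, then SDS/HCl for 18 h at 37 °C, and absorbance read at 550 nm. IC50 is the concentration halving absorbance versus untreated cells, from 6–8 wells in at least two independent experiments.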

[1] = Cytotoxic activity against human tumor SW 13 cell line; assay type: functional, cell-based
Procedure, shortened: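 Maintained in Leibovitz medium with 10% FBS and penicillin/streptomycin. Colorimetric MTT assay: 10⁴ cells/well, compound at 0.01–100 µM final from 24 h after seeding, for 72 h. MTT for 4 h, then SDS in 0.01 N HCl for 18 h at 37 °C, absorbance at 550 nm. IC50 is the concentration halving absorbance versus control, from 6–8 wells in at least two independent runs.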

[2] = Cytotoxic activity against human tumor PLC/PRF/5 cell line; assay type: functional
Procedure, shortened: (§2)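 DMEM with 10% heat-inactivated FBS and antibiotics used for culture. Cells plated at 10⁴/well; after 24 h, 72 h exposure to 0.01–100 µM (final) compound. Survival measured by MTT (4 h), SDS/HCl solubilisation for 18 h at 37 °C, absorbance at 550 nm. IC50 is the concentration giving 50% absorbance reduction versus untreated cells, from 6–8 wells across at least two experiments.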

[3] = Cytotoxic activity against human tumor Aro cell line; assay type: functional, cell-based; procedure, shortened: as §2
[4] = Cytotoxic activity against human tumor Hep 3B cell line; assay type: functional; conditions: Hep3B; procedure, shortened: as §2
HepG2 = test: Cytotoxic activity against human tumor Hep G2 cell line; assay type: functional, cell-based; procedure, shortened: as §2
MCF7 = test: Cytotoxic activity against human tumor MCF-7 cell line; assay type: functional, cell-based; procedure, shortened: as §2
A 172 = test: Cytotoxic activity against human tumor A-172 cell line; assay type: functional, cell-based; procedure, shortened: as §1
[5] = Cytotoxic activity against human tumor PT45 cell line; assay type: functional, cell-based; conditions: PT-45; procedure, shortened: as §1
[6] = Cytotoxic activity against human tumor NCI-H295 cell line; assay type: functional, cell-based
Procedure, shortened: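 Grown in RPMI with 2% FBS, insulin-transferrin-selenium and penicillin/streptomycin. MTT read-out: 10⁴ cells/well, compound 0.01–100 µM final added after 24 h, 72 h exposure. MTT for 4 h, solubilised in SDS/HCl for 18 h at 37 °C, absorbance at 550 nm. IC50 is the concentration cutting absorbance 50% versus control, from 6–8 replicate wells over two or more independent experiments.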

IGROV-1 = test: Cytotoxic activity against human tumor Igrov-1 cell line; assay type: functional, cell-based; procedure, shortened: as §1
HT-29 = test: Cytotoxic activity against human tumor HT-29 cell line; assay type: functional, cell-based; procedure, shortened: as §2
[7] = Cytotoxic activity against human tumor C8305 cell line; assay type: functional, cell-based; procedure, shortened: as §1
[8] = Cytotoxic activity against human tumor Mia Paca 2 cell line; assay type: functional, cell-based; procedure, shortened: as §1

SMILES	IC50 (OVCAR-3; Homo sapiens, OVCAR-3) [µM]	IC50 ([1]; Homo sapiens, SW13) [µM]	IC50 ([2]; Homo sapiens, PLC-PRF-5) [µM]	IC50 ([3]; Homo sapiens, ARO) [µM]	IC50 [4] [µM]	IC50 (HepG2; Homo sapiens, HepG2) [µM]	IC50 (MCF7; Homo sapiens, MCF7) [µM]	IC50 (A 172) [µM]	IC50 [5] [µM]	IC50 ([6]; Homo sapiens, NCI-H295) [µM]	IC50 (IGROV-1; Homo sapiens, IGROV-1) [µM]	IC50 (HT-29) [µM]	IC50 ([7]; Homo sapiens, C8305) [µM]	IC50 [8] [µM]	further results
O=[N+]([O-])c1ccc(-c2cc(O)c3ccc4[nH]ccc4c3n2)cc1	50	50	> 100	> 100	30	100	60	> 100	> 100	80	60	> 100	> 100	> 100	
Oc1cc(-c2cccs2)nc2c1ccc1[nH]ccc12	20	50	80	80	50	10	30	> 100	100	40	15	> 100	100	> 100	
Nc1cccc(-c2cc(O)c3ccc4[nH]ccc4c3n2)c1 [listing 1 of 2 here]															IC50 (OVCAR-3; ovcar-3): > 100 µM; IC50 ([1]; sw 13): > 100 µM; IC50 [2]: > 100 µM; IC50 ([3]; aro): > 100 µM; IC50 (HepG2; hepg2): > 100 µM; IC50 (MCF7; mcf7): > 100 µM; IC50 ([6]; nci-h295): > 100 µM; IC50 (IGROV-1; igrov-1): > 100 µM; IC50 ([7]; c8305): > 100 µM
CC[C@]1(O)C[C@H]2CN(CCc3c([nH]c4ccccc34)[C@@](C(=O)OC)(c3cc4c(cc3OC)N(C=O)[C@H]3[C@@](O)(C(=O)OC)[C@H](OC(C)=O)[C@]5(CC)C=CCN6CC[C@]43[C@@H]65)C2)C1 [VINCRISTINE SULFATE]	0.01	0.001	0.1	< 0.0001	0.1	0.1	0.01	> 100	0.1	0.1	0.01	0.1	0.1	0.01	
Oc1ccnc2c1ccc1[nH]ccc12	> 100	> 100	> 100	> 100	> 100	> 100	> 100	> 100	> 100	> 100	> 100	> 100	> 100	> 100	
Nc1cccc(-c2cc(O)c3ccc4[nH]ccc4c3n2)c1 [listing 2 of 2 here]			50	70	> 100	50	50	> 100	> 100	50		> 100	80	> 100	IC50 (OVCAR-3; ovcar-3): 30 µM; IC50 ([1]; sw 13): 10 µM; IC50 (IGROV-1; igrov-1): 30 µM
Oc1cc(-c2ccccc2)nc2c1ccc1[nH]ccc12	2	3	8	8	4	4	4	100	100	8	5	60	10	4	
Cn1ccc2c3nc(-c4ccccc4)cc(O)c3ccc21	2	0.9	7	5	1	1	4	> 100	100	2	3	50	10	8	
COc1cccc(-c2cc(O)c3ccc4[nH]ccc4c3n2)c1	1	0.7	7	4	2	2	1	> 100	100	3	3	50	10	5	
Cc1cc(O)c2ccc3[nH]ccc3c2n1	> 100	> 100	> 100	> 100	> 100	> 100	> 100	> 100	> 100	> 100	> 100	> 100	> 100	> 100	
O=[N+]([O-])c1cccc(-c2cc(O)c3ccc4[nH]ccc4c3n2)c1	50	60	> 100	80	50	> 100	70	> 100	> 100	60	80	> 100	> 100	> 100	
